According to ChEMBL document CHEMBL1255417, “Correlation between in vitro activity of posaconazole and in vivo efficacy against Rhizopus oryzae infection in mice” (Antimicrob Agents Chemother, 2010):
In brackets after ≈: the same amount, converted by molar mass. Activity calls are given as the source filed them. The calls are words filed in the database; no cut-off is given here.

What was measured:
[1] = test system: Rhizopus arrhizus; assay: Antifungal activity against drug-susceptible Rhizopus oryzae UTHSC 02-2882 by broth microdilution method; assay type: functional
In short: (§1)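 Broth microdilution MIC in µg/ml, run per the CLSI (formerly NCCLS) guideline for filamentous fungi, M38-A2.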

[2] = test system: Rhizopus arrhizus; assay: Antifungal activity against drug-susceptible Rhizopus oryzae UTHSC 04-1613 by broth microdilution method; assay type: functional
In short: (§2)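 CLSI broth microdilution for filamentous fungi (M38-A2); MIC recorded in µg/ml against clinical isolates; breakpoints applied at 24 h.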

[3] = test system: Rhizopus arrhizus; assay: Antifungal activity against drug-susceptible Rhizopus oryzae UTHSC 04-2159 by broth microdilution method; assay type: functional; in short: as §2
[4] = test system: Rhizopus arrhizus; assay: Antifungal activity against drug-susceptible Rhizopus oryzae UTHSC 02-439 by broth microdilution method; assay type: functional; in short: as §1
[5] = test system: Rhizopus arrhizus; assay: Antifungal activity against drug-susceptible Rhizopus oryzae UTHSC 05-3580 by broth microdilution method; assay type: functional
In short: (§3)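 Posaconazole MIC in ug/ml, determined by broth microdilution following the CLSI guidelines for moulds (M38-A2).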

[6] = test system: Rhizopus arrhizus; assay: Antifungal activity against drug-susceptible Rhizopus oryzae UTHSC 06-3827 by broth microdilution method; assay type: functional; in short: as §3
[7] = test system: Rhizopus arrhizus; assay: Antifungal activity against drug-susceptible Rhizopus oryzae UTHSC 03-299 by broth microdilution method; assay type: functional; in short: as §2
[8] = test system: Rhizopus arrhizus; assay: Antifungal activity against drug-intermediate Rhizopus oryzae UTHSC 04-3109 by broth microdilution method; assay type: functional; in short: as §1
[9] = test system: Rhizopus arrhizus; assay: Antifungal activity against drug-susceptible Rhizopus oryzae UTHSC 03-228 at 5 ug by disk diffusion assay; assay type: functional; settings: read-out: DIZ
In short: (§4)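 Neo-Sensitabs tablet diffusion on Mueller-Hinton agar, following the guidelines for molds. Tablets were 9 mm in diameter and held 5 µg of drug. The read-out was inhibition zone diameter in mm.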

[10] = test system: Rhizopus arrhizus; assay: Antifungal activity against drug-susceptible Rhizopus oryzae UTHSC 06-4133 at 5 ug by disk diffusion assay; assay type: functional; settings: read-out: DIZ
In short: (§5)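 Neo-Sensitabs tablet diffusion on Mueller-Hinton agar, run per the mould guidelines. Tablets are 9 mm in diameter and carry 5 ug posaconazole. The read-out is the inhibition zone diameter in mm.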

[11] = test system: Rhizopus arrhizus; assay: Antifungal activity against drug-susceptible Rhizopus oryzae UTHSC 02-2882 at 5 ug by disk diffusion assay; assay type: functional; settings: read-out: DIZ; in short: as §4
[12] = test system: Rhizopus arrhizus; assay: Antifungal activity against drug-susceptible Rhizopus oryzae UTHSC 04-443 at 5 ug by disk diffusion assay; assay type: functional; settings: read-out: DIZ
In short: (§6)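 Neo-Sensitabs tablet diffusion on Mueller-Hinton agar, following guidelines for molds; 9 mm tablets containing 5 µg posaconazole; inhibition zone diameter measured in mm; zone breakpoints applied at 24 h.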

[13] = test system: Rhizopus arrhizus; assay: Antifungal activity against drug-susceptible Rhizopus oryzae UTHSC 04-2459 at 5 ug by disk diffusion assay; assay type: functional; settings: read-out: DIZ; in short: as §6
[14] = test system: Rhizopus arrhizus; assay: Antifungal activity against drug-susceptible Rhizopus oryzae UTHSC 06-1080 at 5 ug by disk diffusion assay; assay type: functional; settings: read-out: DIZ; in short: as §5
[15] = test system: Rhizopus arrhizus; assay: Antifungal activity against drug-susceptible Rhizopus oryzae UTHSC 06-4152 at 5 ug by disk diffusion assay; assay type: functional; settings: read-out: DIZ; in short: as §5
[16] = test system: Rhizopus arrhizus; assay: Antifungal activity against drug-susceptible Rhizopus oryzae UTHSC 06-329 at 5 ug by disk diffusion assay; assay type: functional; settings: read-out: DIZ; in short: as §5
[17] = test system: Rhizopus arrhizus; assay: Antifungal activity against drug-susceptible Rhizopus oryzae UTHSC 03-1826 at 5 ug by disk diffusion assay; assay type: functional; settings: read-out: DIZ; in short: as §4
[18] = test system: Rhizopus arrhizus; assay: Antifungal activity against drug-susceptible Rhizopus oryzae UTHSC 05-1502 at 5 ug by disk diffusion assay; assay type: functional; settings: read-out: DIZ; in short: as §6
[19] = test system: Rhizopus arrhizus; assay: Antifungal activity against drug-susceptible Rhizopus oryzae UTHSC 05-1817 at 5 ug by disk diffusion assay; assay type: functional; settings: read-out: DIZ; in short: as §6
[20] = test system: Rhizopus arrhizus; assay: Antifungal activity against drug-susceptible Rhizopus oryzae UTHSC 05-2447 at 5 ug by disk diffusion assay; assay type: functional; settings: read-out: DIZ; in short: as §6
[21] = test system: Rhizopus arrhizus; assay: Antifungal activity against drug-susceptible Rhizopus oryzae UTHSC 04-1220 at 5 ug by disk diffusion assay; assay type: functional; settings: read-out: DIZ; in short: as §6
[22] = test system: Rhizopus arrhizus; assay: Antifungal activity against drug-susceptible Rhizopus oryzae UTHSC 04-443 after 24 to 48 hrs; assay type: functional
In short: (§7)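 Minimum fungicidal concentration: 20 µl from each microdilution well showing complete inhibition (optically clear) plated on potato dextrose agar, incubated 35°C for 24 to 48 h; MFC taken as lowest drug concentration giving no growth.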

[23] = test system: Rhizopus arrhizus; assay: Antifungal activity against drug-susceptible Rhizopus oryzae UTHSC 04-1241 after 24 to 48 hrs; assay type: functional; in short: as §7
[24] = test system: Rhizopus arrhizus; assay: Antifungal activity against drug-susceptible Rhizopus oryzae UTHSC 06-329 after 24 to 48 hrs; assay type: functional
In short: (§8)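 Minimum fungicidal concentration taken from the broth microdilution plates. From each well with complete inhibition (optically clear), 20 ul is plated on potato dextrose agar. Plates are incubated at 35°C for 24 to 48 h. The MFC is the lowest drug concentration giving no growth.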

[25] = test system: Rhizopus arrhizus; assay: Antifungal activity against drug-susceptible Rhizopus oryzae UTHSC 05-2975 after 24 to 48 hrs; assay type: functional; in short: as §7
[26] = test system: Rhizopus arrhizus; assay: Antifungal activity against drug-susceptible Rhizopus oryzae UTHSC 05-3132 after 24 to 48 hrs; assay type: functional; in short: as §8
[27] = test system: Rhizopus arrhizus; assay: Antifungal activity against drug-susceptible Rhizopus oryzae UTHSC 05-3580 after 24 to 48 hrs; assay type: functional; in short: as §8
[28] = test system: Rhizopus arrhizus; assay: Antifungal activity against drug-susceptible Rhizopus oryzae UTHSC 04-1220 after 24 to 48 hrs; assay type: functional; in short: as §7
[29] = test system: Rhizopus arrhizus; assay: Antifungal activity against drug-susceptible Rhizopus oryzae UTHSC 05-3111 after 24 to 48 hrs; assay type: functional; in short: as §8
[30] = test system: Rhizopus arrhizus; assay: Antifungal activity against drug-susceptible Rhizopus oryzae UTHSC 05-1679 after 24 to 48 hrs; assay type: functional; in short: as §7
[31] = test system: Rhizopus arrhizus; assay: Antifungal activity against drug-intermediate Rhizopus oryzae UTHSC 03-285 after 24 to 48 hrs; assay type: functional
[32] = test system: Rhizopus arrhizus; assay: Antifungal activity against drug-intermediate Rhizopus oryzae UTHSC 05-3032 after 24 to 48 hrs; assay type: functional
[33] = test system: Rhizopus arrhizus; assay: Antifungal activity against drug-intermediate Rhizopus oryzae UTHSC 03-3165 after 24 to 48 hrs; assay type: functional
[34] = test system: Rhizopus arrhizus; assay: Antifungal activity against drug-susceptible Rhizopus oryzae UTHSC 06-89 infected in OF1 mouse assessed as increase in mouse survival at 20-30 mg/kg, po bid treated 24 hrs after fungal infection; assay type: functional, organism-based
[35] = test system: Rhizopus arrhizus; assay: Antifungal activity against drug-intermediate Rhizopus oryzae infected in OF1 mouse assessed as mouse survival at 30 mg/kg, po bid treated 24 hrs after fungal infection; assay type: functional
In short: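 Survival model in male OF1 mice, 30 g. Mice were immunosuppressed 1 day before infection with cyclophosphamide 200 mg/kg i.p. plus 5-fluorouracil 150 mg/kg i.v., then infected i.v. via lateral tail vein with 2 × 10^4 CFU in 0.2 ml saline. Oral gavage at 10, 20 or 30 mg/kg BID began 24 h post-challenge for 7 days. Ceftazidime 5 mg/day s.c. was given days 1–7. Groups of 10 were checked daily for 20 days; untreated controls.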

[36] = test system: Rhizopus arrhizus; assay: Antifungal activity against drug-susceptible Rhizopus oryzae UTHSC 02-2882 infected in OF1 mouse assessed as reduction in kidney fungal load at 10-30 mg/kg, po bid; assay type: functional, organism-based
In short: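 Tissue burden in immunosuppressed male OF1 mice, using cyclophosphamide 200 mg/kg i.p. plus 5-fluorouracil 150 mg/kg i.v. on day −1. Mice received 2 × 10^4 CFU i.v. by tail vein, then oral gavage at 10, 20 or 30 mg/kg BID from 24 h post-challenge, with ceftazidime cover; untreated controls. Groups of 10 were killed on day 4. Kidneys and brains were homogenized in 2 ml saline, serially diluted 10-fold, plated on PDA and counted after 24 h at 35°C.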

Question: With `CC[C@@H]([C@H](C)O)n1ncn(-c2ccc(N3CCN(c4ccc(OC[C@@H]5CO[C@@](Cn6cncn6)(c6ccc(F)cc6F)C5)cc4)CC3)cc2)c1=O` [POSACONAZOLE] as the molecule, how does the MIC [1] read?
Answer: 0.25 µg/mL (≈ 0.357 µM)

Question: What about the MIC [2] of the same molecule?
Answer: 0.5 µg/mL (≈ 0.713 µM)

Question: What about the MIC [3] of the same molecule?
Answer: 0.5 µg/mL (≈ 0.713 µM)

Question: What about the MIC [4] of the same molecule?
Answer: 0.25 µg/mL (≈ 0.357 µM)

Question: And the MIC [5]?
Answer: 0.5 µg/mL (≈ 0.713 µM)

Question: What about the MIC [6] of the same molecule?
Answer: 1 µg/mL (≈ 1.43 µM)

Question: And the MIC [7]?
Answer: 1 µg/mL (≈ 1.43 µM)

Question: And the MIC [8]?
Answer: 2 µg/mL (≈ 2.85 µM)

Question: What about the zone of inhibition at 5 µg/disc [9] of the same molecule?
Answer: 25 mm

Question: And the zone of inhibition at 5 µg/disc [10]?
Answer: 23 mm

Question: And the zone of inhibition at 5 µg/disc [11]?
Answer: 22 mm

Question: What about the zone of inhibition at 5 µg/disc [12] of the same molecule?
Answer: 22 mm

Question: And the zone of inhibition at 5 µg/disc [13]?
Answer: 18 mm

Question: What about the zone of inhibition at 5 µg/disc [14] of the same molecule?
Answer: 18 mm

Question: What about the zone of inhibition at 5 µg/disc [15] of the same molecule?
Answer: 22 mm

Question: And the zone of inhibition at 5 µg/disc [16]?
Answer: 20 mm

Question: What about the zone of inhibition at 5 µg/disc [17] of the same molecule?
Answer: 18 mm

Question: What about the zone of inhibition at 5 µg/disc [18] of the same molecule?
Answer: 21 mm

Question: What about the zone of inhibition at 5 µg/disc [19] of the same molecule?
Answer: 25 mm

Question: And the zone of inhibition at 5 µg/disc [20]?
Answer: 17 mm

Question: And the zone of inhibition at 5 µg/disc [21]?
Answer: 20 mm

Question: And the MFC [22]?
Answer: 1 µg/mL (≈ 1.43 µM)

Question: And the MFC [23]?
Answer: 0.5 µg/mL (≈ 0.713 µM)

Question: And the MFC [24]?
Answer: 0.5 µg/mL (≈ 0.713 µM)

Question: And the MFC [25]?
Answer: 2 µg/mL (≈ 2.85 µM)

Question: What about the MFC [26] of the same molecule?
Answer: 0.5 µg/mL (≈ 0.713 µM)

Question: And the MFC [27]?
Answer: 1 µg/mL (≈ 1.43 µM)

Question: What about the MFC [28] of the same molecule?
Answer: 1 µg/mL (≈ 1.43 µM)

Question: What about the MFC [29] of the same molecule?
Answer: 2 µg/mL (≈ 2.85 µM)

Question: What about the MFC [30] of the same molecule?
Answer: 0.5 µg/mL (≈ 0.713 µM)

Question: What about the MFC [31] of the same molecule?
Answer: > 16 µg/mL

Question: And the MFC [32]?
Answer: > 16 µg/mL

Question: And the MFC [33]?
Answer: 16 µg/mL (≈ 22.8 µM)

Question: And the Activity [34]?
Answer: Active

Question: What about the Activity [35] of the same molecule?
Answer: 10%

Question: And the Activity [36]?
Answer: Active
